Columns and labels:
His6-Pd2,6ST(16–497) = biological target: T1, His6-Pd2,6ST(16–497) (Photobacterium damselae, UniProt O66375); test: donor hydrolysis, capillary electrophoresis, Michaelis-Menten fit; format: biochemical; details: donor hydrolysis (water as acceptor); pH 8.0; 37 °C
T1 sequence (O66375 16-497): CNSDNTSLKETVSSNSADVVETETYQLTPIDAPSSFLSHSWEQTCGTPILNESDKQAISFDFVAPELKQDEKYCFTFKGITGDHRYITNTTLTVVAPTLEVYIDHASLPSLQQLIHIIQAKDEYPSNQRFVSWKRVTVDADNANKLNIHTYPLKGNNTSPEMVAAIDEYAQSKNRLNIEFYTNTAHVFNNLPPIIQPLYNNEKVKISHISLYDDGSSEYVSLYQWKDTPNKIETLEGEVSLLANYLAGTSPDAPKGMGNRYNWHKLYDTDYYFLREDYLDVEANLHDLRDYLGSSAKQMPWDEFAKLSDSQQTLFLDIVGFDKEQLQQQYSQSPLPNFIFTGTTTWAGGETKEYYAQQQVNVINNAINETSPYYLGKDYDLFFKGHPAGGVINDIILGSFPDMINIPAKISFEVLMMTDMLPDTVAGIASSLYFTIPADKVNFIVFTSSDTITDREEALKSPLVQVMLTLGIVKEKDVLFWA
In short: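 Recombinant enzyme (6 μM) was incubated with CMP-Neu5Ac (10, 20, 40, 60, 80 and 100 mM) in 200 mM Tris-HCl pH 8.0 for 20 min, with no acceptor, in duplicate. Reactions were stopped with ethanol and centrifuged. Supernatants were run by capillary electrophoresis in 25 mM sodium tetraborate pH 9.4, with PDA detection at 200 and 254 nm. Kinetic parameters came from a Michaelis-Menten fit of the duplicate means.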

Psp2,6ST(15–501)-His6 = biological target: T2, Psp2,6ST(15–501)-His6 (Photobacterium sp. JT-ISH-224, UniProt A8QYL1, A366G); test: sialyltransfer, HPLC with fluorescence detection, Michaelis-Menten fit; format: biochemical; details: 20 °C, labelled compound
T2 sequence (A8QYL1 15-501 A366G): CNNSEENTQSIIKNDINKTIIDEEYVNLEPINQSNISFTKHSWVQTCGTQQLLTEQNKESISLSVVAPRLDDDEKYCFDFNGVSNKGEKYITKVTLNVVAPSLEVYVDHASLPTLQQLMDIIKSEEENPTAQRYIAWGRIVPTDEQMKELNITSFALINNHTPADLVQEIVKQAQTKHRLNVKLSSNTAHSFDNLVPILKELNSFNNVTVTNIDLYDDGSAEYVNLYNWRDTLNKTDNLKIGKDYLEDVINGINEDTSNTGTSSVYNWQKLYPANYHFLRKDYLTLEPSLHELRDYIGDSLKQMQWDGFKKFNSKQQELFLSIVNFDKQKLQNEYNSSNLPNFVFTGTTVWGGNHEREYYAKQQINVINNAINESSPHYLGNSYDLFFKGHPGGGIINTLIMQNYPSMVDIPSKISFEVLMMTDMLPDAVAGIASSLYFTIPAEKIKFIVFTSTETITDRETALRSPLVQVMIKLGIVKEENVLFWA

[1] = substrate: CC(=O)N[C@H]1[C@H]([C@H](O)[C@H](O)CO)O[C@](OP(=O)(O)OC[C@H]2O[C@@H](n3ccc(N)nc3=O)[C@H](O)[C@@H]2O)(C(=O)O)C[C@@H]1O; test: donor hydrolysis, capillary electrophoresis, Michaelis-Menten fit; format: biochemical, Photobacterium sp. JT-ISH-224; details: donor hydrolysis (water as acceptor), pH 8.0, 20 °C
[2] = substrate: Cc1cc(=O)oc2cc(O[C@@H]3O[C@H](CO)[C@@H](O[C@@H]4O[C@H](CO)[C@H](O)[C@H](O)[C@H]4O)[C@H](O)[C@H]3O)ccc12; test: sialyltransfer, HPLC with fluorescence detection, Michaelis-Menten fit; format: biochemical, Photobacterium sp. JT-ISH-224; details: CMP-Neu5Ac 1.0 mM, pH 8.0, 20 °C
[3] = substrate: CC(=O)N[C@H]1[C@H]([C@H](O)[C@H](O)CO)O[C@](OP(=O)(O)OC[C@H]2O[C@@H](n3ccc(N)nc3=O)[C@H](O)[C@@H]2O)(C(=O)O)C[C@@H]1O; test: as above; format: biochemical, Photobacterium sp. JT-ISH-224; details: LacβMU 1.0 mM as acceptor, pH 8.0, 20 °C

Question: Which “Km (mM)” value (His6-Pd2,6ST(16–497)) does the source give for `CC(=O)N[C@H]1[C@H]([C@H](O)[C@H](O)CO)O[C@](OP(=O)(O)OC[C@H]2O[C@@H](n3ccc(N)nc3=O)[C@H](O)[C@@H]2O)(C(=O)O)C[C@@H]1O` [CMP-Neu5Ac] here?
Answer: (1.8±0.4)×10 mM

Question: How did the Km (Psp2,6ST(15–501)-His6; CMP-Neu5Ac 4.0 mM, pH 8.0) turn out when `CC(=O)N[C@H]1[C@@H](O[C@H](C)[C@H](N)C(=O)O)O[C@H](CO)[C@H](O)[C@@H]1O` [GalNAcαThr] was run?
Answer: 7.2 ± 3 mM

Question: `CC(=O)N[C@H]1[C@@H](OC[C@H](N)C(=O)O)O[C@H](CO)[C@H](O)[C@@H]1O` [GalNAcαSer] was tested. Which Km (Psp2,6ST(15–501)-His6; CMP-Neu5Ac 2.0 mM, pH 8.0) did it give?
Answer: 1.7 ± 0.7 mM

Question: For GalNAcα2AA, which Km (Psp2,6ST(15–501)-His6; CMP-Neu5Ac 4.0 mM, pH 5.0) is on record?
Answer: 5.5 ± 1 mM

B1: Psp2,6ST(15–501)-His6 (Photobacterium sp. JT-ISH-224) (protein)
chain: CNNSEENTQSIIKNDINKTIIDEEYVNLEPINQSNISFTKHSWVQTCGTQQLLTEQNKESISLSVVAPRLDDDEKYCFDFNGVSNKGEKYITKVTLNVVAPSLEVYVDHASLPTLQQLMDIIKSEEENPTAQRYIAWGRIVPTDEQMKELNITSFALINNHTPADLVQEIVKQAQTKHRLNVKLSSNTAHSFDNLVPILKELNSFNNVTVTNIDLYDDGSAEYVNLYNWRDTLNKTDNLKIGKDYLEDVINGINEDTSNTGTSSVYNWQKLYPANYHFLRKDYLTLEPSLHELRDYIGDSLKQMQWDGFKKFNSKQQELFLSIVNFDKQKLQNEYNSSNLPNFVFTGTTVWAGNHEREYYAKQQINVINNAINESSPHYLGNSYDLFFKGHPGGGIINTLIMQNYPSMVDIPSKISFEVLMMTDMLPDAVAGIASSLYFTIPAEKIKFIVFTSTETITDRETALRSPLVQVMIKLGIVKEENVLFWA
Question: How did the kcat [1] turn out when B1 was run?
Answer: 4.83 ± 0.5 s⁻¹

Question: What about the kcat/Km [1] of the same molecule?
Answer: 283 M⁻¹ s⁻¹

B2: Psp2,6ST(15–501)-His6 (Photobacterium sp. JT-ISH-224; A366G) (protein)
chain: CNNSEENTQSIIKNDINKTIIDEEYVNLEPINQSNISFTKHSWVQTCGTQQLLTEQNKESISLSVVAPRLDDDEKYCFDFNGVSNKGEKYITKVTLNVVAPSLEVYVDHASLPTLQQLMDIIKSEEENPTAQRYIAWGRIVPTDEQMKELNITSFALINNHTPADLVQEIVKQAQTKHRLNVKLSSNTAHSFDNLVPILKELNSFNNVTVTNIDLYDDGSAEYVNLYNWRDTLNKTDNLKIGKDYLEDVINGINEDTSNTGTSSVYNWQKLYPANYHFLRKDYLTLEPSLHELRDYIGDSLKQMQWDGFKKFNSKQQELFLSIVNFDKQKLQNEYNSSNLPNFVFTGTTVWGGNHEREYYAKQQINVINNAINESSPHYLGNSYDLFFKGHPGGGIINTLIMQNYPSMVDIPSKISFEVLMMTDMLPDAVAGIASSLYFTIPAEKIKFIVFTSTETITDRETALRSPLVQVMIKLGIVKEENVLFWA
Question: Which Km [2] does the source give for B2 here?
Answer: (4.1±0.4)×10^−1 mM

Question: What about the kcat [2] of the same molecule?
Answer: 1.67 ± 0.167 s⁻¹

Question: And the kcat/Km [2]?
Answer: 4000 M⁻¹ s⁻¹

Question: What about the Km [3] of the same molecule?
Answer: (6.3±0.5)×10^−1 mM

Question: What about the kcat [3] of the same molecule?
Answer: 2.17 ± 0.167 s⁻¹

Question: What about the kcat/Km [3] of the same molecule?
Answer: 3500 M⁻¹ s⁻¹

Source: PMC9416874 (Carbohydrate research, 2014)
